Measurements gathered from unrelated publications.
Protocols differ between the studies behind these lines.
Target: Myosin light chain kinase family member 4 (MYLK4, Homo sapiens, UniProt Q86YV6)
Residues used in one study (Q86YV6 1-388): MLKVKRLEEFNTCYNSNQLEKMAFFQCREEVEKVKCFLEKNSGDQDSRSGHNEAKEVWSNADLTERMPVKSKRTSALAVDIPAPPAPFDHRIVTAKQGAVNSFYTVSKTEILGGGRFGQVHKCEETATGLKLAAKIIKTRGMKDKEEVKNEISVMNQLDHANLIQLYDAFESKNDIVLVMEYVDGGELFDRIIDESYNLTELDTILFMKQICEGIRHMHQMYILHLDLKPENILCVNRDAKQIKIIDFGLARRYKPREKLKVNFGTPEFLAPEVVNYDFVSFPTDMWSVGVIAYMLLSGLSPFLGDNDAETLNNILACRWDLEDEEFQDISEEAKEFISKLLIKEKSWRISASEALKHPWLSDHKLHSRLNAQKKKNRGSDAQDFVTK

COc1ccc2c(c1)O[C@@H](c1ccc(OC)c(OC)c1)C[C@H]2NC(=O)C1(c2ccc3c(c2)OC(F)(F)O3)CC1 gave a remaining binding of 97% (cell-free assay, competition with immobilised ligand; 1 µM).
The remaining binding of COc1cnc(Nc2cccc(S(N)(=O)=O)c2)nc1N1CCN(c2ccccc2)C(=O)C1 is reported as 100% (binding, competition with immobilised ligand; 1 µM).
The remaining binding of COc1cccc(CNC(=O)c2nc3scc(COCc4ccc(C(=O)O)cc4)c3c(=O)[nH]2)c1 is reported as 100% (cell-free assay, competition with immobilised ligand; 1 µM).
O=C(NCC1CCOCC1)c1n[nH]cc1NC(=O)c1c(F)cccc1F gave a remaining binding of 100% (binding, competition with immobilised ligand; 1 µM).
CN(CCCC(F)(F)F)c1nccc(-c2cnn3ncccc23)n1 gave a remaining binding of 100% (binding; 1 µM).
For COc1ncc2cc3ccccc3nc2c1C#N, the remaining binding was 93% (cell-free assay, competition with immobilised ligand; 5 µM).
With O=C(NCCCN1CCOCC1)c1ccc(Nc2nccc(-c3cc4ccccc4s3)n2)cc1 the remaining binding was 0.1% (binding, competition with immobilised ligand; 1 µM).
CN(C)c1ncc(F)c(-c2cnn3ncccc23)n1 has a remaining binding of 100% (binding; 1 µM).
With FC(F)(F)Oc1cccc(-c2cnc3ccc(-c4ccncc4)nn23)c1 the remaining binding was 0.35% (cell-free assay, competition with immobilised ligand; 5 µM).
For Nc1cnc(N2CCc3cc(S(=O)(=O)Nc4c(F)cc(Cl)cc4F)cc(N4CCCC4=O)c32)nc1, the remaining binding was 100% (cell-free assay, competition with immobilised ligand; 1 µM).
Nc1ncc2c(n1)-c1c([nH]c3ccc(C#CC4CC4)cc13)CCCC2 gave a remaining binding of 83% (binding, competition with immobilised ligand; 1 µM).
N[C@H]1CCN(c2nccc(-c3cnn4ncccc34)n2)C1 gave a remaining binding of 100% (binding; 1 µM).
CCC(=O)N[C@@H]1CC[C@H](C(=O)N(C)c2ccc(-c3nc4ccccc4o3)cc2)C1 has a remaining binding of 100% (cell-free assay, competition with immobilised ligand; 1 µM).
The remaining binding of O=C(c1ccc(Nc2ncc(Cl)c(-c3cc4ccccc4s3)n2)cc1)N1CCC(N2CCCC2)CC1 is reported as 0.1% (binding, competition with immobilised ligand; 1 µM).
For C[C@H](c1cccc(C#N)c1)n1cc(Cl)cc(C(N)=O)c1=N, the remaining binding was 100% (cell-free assay, competition with immobilised ligand; 1 µM).
With C[C@@H]1CCN(c2nccc(-c3cnn4ncccc34)n2)C1 the remaining binding was 100% (binding; 1 µM).
With Cc1cnc(Nc2ccc(C(=O)N3CCC(N4CCCC4)CC3)cc2)nc1-c1cc2ccccc2s1 the remaining binding was 0% (binding, competition with immobilised ligand; 1 µM).
CN(C)c1nccc(-c2cnn3ncccc23)n1 has a remaining binding of 88% (binding; 1 µM).
The remaining binding of Cc1nc(Cc2cccc(C(F)(F)F)c2)sc1-c1ccc(C(N)=O)nc1 is reported as 91% (cell-free assay, competition with immobilised ligand; 1 µM).
